The subject of one test is MDA-MB-435. Put plainly: Cytotoxicity against human MDA-MB-435 cells assessed as cell growth inhibition after 72 hrs by MTT assay. It is filed as functional, cell-based. The note with it: MDA-MB-435, 72 h. Summed up:
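MDA-MB-435 cells treated in triplicate with a range of concentrations for 72 h at 37°C, 5% CO2. Medium then replaced, MTT (5 mg/mL) added for 4 h, followed by overnight lysis in 10% SDS/5% isobutanol/12 mM HCl. Absorbance read at 590 nm; inhibition computed against control and blank wells. IC50 = concentration giving 50% growth inhibition, mean±SD of three experiments.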
For orientation: Tetrazolium assays rely on reduction of a dye to a coloured formazan, in cell work by metabolically active cells.

Test [1] has as its target DNA topoisomerase 2-alpha (Homo sapiens) (UniProt P11388). Put plainly: Inhibition of human recombinant topoisomerase-2 alpha assessed as topoisomerase poison activity using circular supercoiled plasmid DNA as substrate.
In test [2] the target is T1, Topoisomerase I (Bos taurus) (UniProt Q2HPH0).
T1 sequence (whole entry): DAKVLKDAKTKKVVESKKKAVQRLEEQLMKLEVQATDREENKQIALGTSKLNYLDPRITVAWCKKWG
Put plainly: Inhibition of calf thymus topoisomerase-1 assessed as conversion of negatively supercoiled plasmid DNA pBR322 to relaxed DNA at 100 uM after 30 mins by agarose gel electrophoresis. In short, it runs like this: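 Relaxation of 0.5 μg supercoiled pBR322 by 1 unit calf thymus TOP1 in 10 mM Tris-HCl pH 7.9, 150 mM NaCl, 0.1% BSA, 1 mM spermidine, 5% glycerol; 30 min at 37 °C. Reaction stopped with sarcosyl/bromophenol blue/glycerol. Products run on 1% agarose in TAE at 5 V/cm for 2 h and stained with ethidium bromide (0.5 μg/mL). Performed at least in duplicate.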

Test [3] addresses DNA topoisomerase 2-alpha (Homo sapiens) (UniProt P11388). In words: Inhibition of human recombinant topoisomerase-2 alpha assessed as conversion of negatively supercoiled plasmid DNA pBR322 to relaxed DNA at 100 uM after 30 mins by agarose gel electrophoresis. In short, it runs like this: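 Recombinant human TOP2α (1 unit) incubated with 0.5 μg supercoiled pBR322 in 10 mM Tris-HCl pH 7.9, 50 mM NaCl, 50 mM KCl, 5 mM MgCl2, 1 mM EDTA, 1 mM ATP, BSA; 30 min at 30 °C. Stopped with 7 mM EDTA. Products resolved on 1% agarose in TAE at 5 V/cm for 2 h and stained with ethidium bromide. Performed at least in duplicate.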

For test [4] the target is unchanged. Put plainly: Inhibition of human recombinant topoisomerase-2 alpha-mediated DNA cleavage using circular supercoiled plasmid DNA as substrate.

The source of these data is ChEMBL document CHEMBL3425454, “Synthesis, biological evaluation and modeling studies of terphenyl topoisomerase IIα inhibitors as anticancer agents” (Eur J Med Chem, 2015).

In general, IC50 refers to the midpoint of a concentration-inhibition curve.

SMILES strings stand for the structures. Calls of active or inactive are those of the source. No cut-off for these calls is given here.

Chain of DNA topoisomerase 2-alpha (Homo sapiens) (P11388 whole entry): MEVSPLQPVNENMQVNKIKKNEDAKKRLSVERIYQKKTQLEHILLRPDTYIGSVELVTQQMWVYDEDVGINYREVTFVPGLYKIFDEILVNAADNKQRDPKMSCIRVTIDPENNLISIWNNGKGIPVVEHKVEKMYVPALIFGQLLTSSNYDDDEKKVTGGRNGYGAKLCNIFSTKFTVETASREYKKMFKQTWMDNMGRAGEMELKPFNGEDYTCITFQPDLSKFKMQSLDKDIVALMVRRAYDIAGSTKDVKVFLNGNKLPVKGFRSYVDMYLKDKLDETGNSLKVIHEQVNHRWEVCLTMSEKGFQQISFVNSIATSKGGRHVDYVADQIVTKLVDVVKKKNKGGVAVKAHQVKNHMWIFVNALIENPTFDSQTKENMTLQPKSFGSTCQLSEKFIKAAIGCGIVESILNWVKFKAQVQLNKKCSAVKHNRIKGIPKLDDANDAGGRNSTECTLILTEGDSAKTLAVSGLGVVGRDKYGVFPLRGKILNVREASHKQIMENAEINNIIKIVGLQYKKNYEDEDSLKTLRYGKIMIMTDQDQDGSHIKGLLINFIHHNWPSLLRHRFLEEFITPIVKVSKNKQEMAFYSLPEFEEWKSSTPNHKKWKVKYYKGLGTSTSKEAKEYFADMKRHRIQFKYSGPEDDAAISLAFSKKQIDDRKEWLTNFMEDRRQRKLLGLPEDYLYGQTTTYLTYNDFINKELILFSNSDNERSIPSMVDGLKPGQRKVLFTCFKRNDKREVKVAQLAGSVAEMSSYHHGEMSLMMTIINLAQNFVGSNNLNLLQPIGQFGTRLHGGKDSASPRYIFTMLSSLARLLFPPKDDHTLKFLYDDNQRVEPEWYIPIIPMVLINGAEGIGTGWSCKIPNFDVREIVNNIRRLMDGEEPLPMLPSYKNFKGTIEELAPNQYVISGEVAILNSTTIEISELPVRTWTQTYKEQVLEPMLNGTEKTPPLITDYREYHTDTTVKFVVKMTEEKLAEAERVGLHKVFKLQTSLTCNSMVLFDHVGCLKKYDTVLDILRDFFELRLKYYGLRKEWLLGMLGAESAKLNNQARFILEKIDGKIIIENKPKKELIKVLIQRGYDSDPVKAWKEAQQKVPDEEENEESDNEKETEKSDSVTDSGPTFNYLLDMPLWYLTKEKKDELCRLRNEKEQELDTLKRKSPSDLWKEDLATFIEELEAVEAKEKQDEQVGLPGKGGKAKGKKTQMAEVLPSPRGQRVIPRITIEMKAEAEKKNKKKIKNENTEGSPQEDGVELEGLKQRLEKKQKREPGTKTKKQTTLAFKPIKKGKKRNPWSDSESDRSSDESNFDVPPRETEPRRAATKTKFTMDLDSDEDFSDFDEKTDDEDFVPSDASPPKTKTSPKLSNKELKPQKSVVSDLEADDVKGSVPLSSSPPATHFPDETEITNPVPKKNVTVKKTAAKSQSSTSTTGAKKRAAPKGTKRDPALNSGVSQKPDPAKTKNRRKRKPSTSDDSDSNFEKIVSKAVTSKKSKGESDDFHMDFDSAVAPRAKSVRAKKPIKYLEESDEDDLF

For `COc1ccc(-c2cccc(OC)c2OC)cc1OC`, the IC50 in the test with MDA-MB-435 was found to be 23.1 µM.

Regarding `O=[N+]([O-])c1cc(-c2ccc(O)c([N+](=O)[O-])c2)ccc1O`, the IC50 in the test on MDA-MB-435 is > 100 µM.

For `O=C(O)c1ccc(-c2ccc(-c3ccc(O)cc3)c(O)c2O)cc1O`, the IC50 in the test on MDA-MB-435 was 36.8 µM.

`O=C(O)c1ccc(-c2ccc(-c3ccc(O)c(O)c3)c(O)c2O)cc1`: the IC50 in the test with MDA-MB-435 is > 100 µM.

Turning to `CCOc1c(-c2ccc(O)cc2)ccc(-c2ccc(O)cc2)c1OCC`, the 50% inhibitory concentration (IC50) with MDA-MB-435 was determined as 41.8 µM.

As for `COC(=O)c1ccc(-c2ccc(-c3ccc(O)cc3)c(OC)c2OC)cc1O`, the IC50 with MDA-MB-435 is 20.9 µM.

Take `Oc1ccc(-c2ccc(-c3ccc(O)c(O)c3)c(O)c2O)cc1O`: the inhibition entry in test [1] was “inactive”. For the same compound, the inhibition result in test [2], in test [3] and in test [4] was “Active” in each case. For the same compound, the 50% inhibitory concentration (IC50) in the test with MDA-MB-435 was found to be 3.96 µM.

For `COc1c(-c2ccc(O)cc2)ccc(-c2ccc(C(=O)O)c(O)c2)c1OC`, the IC50 with MDA-MB-435 was > 100 µM.

As for `Oc1ccc(-c2ccc(-c3ccc(O)c(O)c3)c(O)c2O)cc1`, the IC50 in the test on MDA-MB-435 was 4.1 µM.

Turning to `O=C(O)c1cc(-c2ccc(-c3ccc(O)cc3)c(O)c2O)ccc1O`, the IC50 in the test on MDA-MB-435 came to 99.8 µM.

In the case of `COc1ccc(-c2ccc(-c3ccc(C(=O)O)cc3)c(OC)c2OC)cc1OC`, in the test with MDA-MB-435, the concentration for half-maximal inhibition (IC50) is > 100 µM.

`COc1c(-c2ccc(O)cc2)ccc(-c2ccc(O)c(C(=O)O)c2)c1OC`: in the test on MDA-MB-435, the IC50 was > 100 µM.

As for `COc1c(-c2ccc(O)c([N+](=O)[O-])c2)ccc(-c2ccc(O)c([N+](=O)[O-])c2)c1OC`, the half-inhibitory concentration (IC50) with MDA-MB-435 turned out to be 61.8 µM.

Regarding `COc1ccc(-c2ccc(-c3ccc(OC)c(OC)c3)c(OC)c2OC)cc1OC`, in the test with MDA-MB-435, the IC50 stood at 90.8 µM.

With `COc1cc([C@@H]2c3cc4c(cc3[C@@H](O[C@@H]3O[C@@H]5CO[C@@H](C)O[C@H]5[C@H](O)[C@H]3O)[C@H]3COC(=O)[C@H]23)OCO4)cc(OC)c1O` [ETOPOSIDE], the inhibition entry in test [3] is “Active”. Besides, the IC50 in the test on MDA-MB-435 came out at 2.81 µM.

Consider `COc1c(-c2ccc(O)cc2)ccc(-c2ccc(O)cc2)c1OC`, for which, in test [3], the inhibition result was “Active”. In addition, in the test on MDA-MB-435, the IC50 stood at 14.7 µM.

Regarding `Oc1ccc(-c2ccc(-c3ccc(O)cc3)c(O)c2O)cc1`, in the test on MDA-MB-435, the IC50 was > 100 µM.

As for `COC(=O)c1cc(-c2ccc(-c3ccc(O)cc3)c(OC)c2OC)ccc1O`, the IC50 in the test on MDA-MB-435 worked out at 44.8 µM.

For `COc1ccc(-c2ccc(-c3ccc(OC)cc3)c(OC(C)=O)c2OC(C)=O)cc1`, in the test on MDA-MB-435, the half-inhibitory concentration (IC50) was 96.8 µM.

`COc1ccc(-c2ccc(-c3ccc(OC)c(OC)c3)c(OC(C)=O)c2OC(C)=O)cc1OC`: in the test with MDA-MB-435, the IC50 is > 100 µM.

Consider `CCOc1c(-c2ccc(OC)c(OC)c2)ccc(-c2ccc(OC)c(OC)c2)c1OCC`, for which the concentration for half-maximal inhibition (IC50) in the test on MDA-MB-435 was > 100 µM.
